Experimental findings from ChEMBL document CHEMBL1157544, “New benzophenone-derived bisphosphonium salts as leishmanicidal leads targeting mitochondria through inhibition of respiratory complex II” (2010) are described below.

Test [1] has as its system Leishmania pifanoi. In words: Antileishmanial activity against Leishmania pifanoi MHOM/VE/60/Ltrod after 96 hrs by MTT assay. It is filed as functional. The procedure, abridged: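 Axenic amastigotes harvested at late exponential phase, washed twice in HBSS plus 10 mM D-glucose (pH 7.2) and set at 2 × 10^7 cells/mL. Drug exposure 4 h at 32 °C, then washed. Regrowth 96 h at 32 °C in growth medium without phenol red, followed by MTT (1 mg/mL) reduction for 2 h at 32 °C. LC50 taken from sigmoidal curves; triplicates ± SD.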
Background: Tetrazolium dyes change colour on reduction, which living cells bring about.

Test [2] has as its system Leishmania donovani. The test is described as follows: Antileishmanial activity against Leishmania donovani MHOM/SC/00/1S-2D promastigotes after 48 hrs by MTT assay. It is filed as functional. The procedure, abridged: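 Late-exponential promastigotes washed twice in HBSS plus 10 mM D-glucose (pH 7.2) and resuspended at 2 × 10^7 cells/mL. Drug exposure 4 h at 25 °C, then cells washed to remove unbound drug. Regrowth 48 h at 25 °C in growth medium without phenol red, followed by MTT (1 mg/mL) reduction for 2 h at 25 °C. LC50 taken from sigmoidal inhibition curves; mean of triplicates ± SD.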

Test [3] relates to Leishmania donovani. The test is described as follows: Antileishmanial activity against Leishmania donovani MHOM/SC/00/1S-2D promastigotes assessed as rhodamine 123 accumulation at LC50 by mitochondrial membrane potential assay. The format is functional. The procedure, abridged:
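Promastigotes held overnight in growth medium with each compound at its LC50, then loaded with 0.3 μg/mL rhodamine 123. Dye uptake measured by flow cytometry (ex 488/em 525 nm) and expressed as percent of untreated cells. 1 mM KCN used as the fully depolarized control.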

Test [4] concerns Leishmania donovani. In words: Antileishmanial activity against digitonized Leishmania donovani MHOM/SC/00/1S-2D promastigotes assessed as inhibition of oxygen consumption at 16 uM in presence of FCCP mitochondrial uncoupler. The format is functional, organism-based. The procedure, abridged:
(§1)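 Clark electrode at 25 °C. Promastigotes at 10^8 cells/mL in respiration buffer with 5 mM succinate and 1 mg/mL fatty-acid-free BSA. Cells permeabilized with 60 μM digitonin, then 100 μM ADP added for state 3. After a steady rate, compound added, then 10 μM FCCP, 0.1 mM TMPD + 1.7 mM ascorbate, 6.7 mM α-glycerophosphate, 2 mM malonate or 1 μM antimycin A. Rates taken from trace slopes.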

The test system of test [5] is Leishmania donovani. The test is described as follows: Induction of apoptosis in Leishmania donovani MHOM/SC/00/1S-2D promastigotes assessed as apoptotic cells at 1 uM propidium iodide fluorescence cytofluorometry. The format is functional. The essentials: (§2)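 Promastigotes incubated overnight with the compound, then stained with 50 μg/mL propidium iodide. The sub-G1 peak was measured by flow cytometry. 15 μM miltefosine under identical conditions served as the positive control.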

Test [6] relates to Leishmania donovani. In words: Antileishmanial activity against Leishmania donovani MHOM/SC/00/1S-2D promastigotes assessed as plasma membrane integrity at 25 uM. The format is functional, organism-based. The essentials:
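SYTOX green uptake. Promastigotes (2 × 10^7/mL) in HBSS-Glc were preincubated with 1 μM dye before compound was added. Fluorescence read at ex 485/em 520 nm. Full permeation was defined by 0.1% Triton X-100.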

The test system of test [7] is Leishmania donovani. In words: Induction of apoptosis in Leishmania donovani MHOM/SC/00/1S-2D promastigotes assessed as apoptotic cells at 15 uM propidium iodide fluorescence cytofluorometry. The format is functional. The essentials:
as §2

The test system of test [8] is Leishmania donovani. The test is described as follows: Antileishmanial activity against digitonized Leishmania donovani MHOM/SC/00/1S-2D promastigotes assessed as inhibition of oxygen consumption at 16 uM. The format is functional, organism-based. The essentials:
as §1

Test [9] deals with Leishmania donovani. In words: Decrease in intracellular ATP level in Leishmania donovani MHOM/SC/00/1S-2D promastigotes assessed as luminescence at 0.6 to 8 uM. It is filed as functional, organism-based. The procedure, abridged:
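3-Luc promastigotes expressing cytoplasmic firefly luciferase, 2 × 10^7/mL in HBSS-Glc, loaded with 25 μM DMNPE-luciferin (final). Compound added at the luminescence plateau, counted as time zero and 100%. Luminescence recorded 80 min, averaged every 4 s, and normalized to untreated parasites.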

Test [10] has as its system Leishmania donovani. The test is described as follows: Induction of apoptosis in Leishmania donovani MHOM/SC/00/1S-2D promastigotes assessed as apoptotic cells at 2.5 uM propidium iodide fluorescence cytofluorometry. It is filed as functional. The essentials: as §2
The test system of test [11] is Leishmania donovani. In words: Antileishmanial activity against Leishmania donovani MHOM/SC/00/1S-2D promastigotes assessed as inhibition of proliferation at 5 um after 4 hrs. It is filed as functional. The essentials:
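Promastigotes washed into HBSS-Glc pH 7.2 at 2 × 10^7 cells/mL and exposed to drug for 4 h at 25 °C. Cells then washed and left to grow 48 h at 25 °C in growth medium without phenol red. Growth read by MTT reduction (1 mg/mL, 2 h). Triplicate samples.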

For test [12], the system named is Leishmania donovani. The test is described as follows: Antileishmanial activity against digitonized Leishmania donovani MHOM/SC/00/1S-2D promastigotes assessed as restoration of oxygen consumption at 16 uM in presence of TMPD-ascorbate. It is filed as functional. The procedure, abridged: as §1
In test [13] the test system is Leishmania donovani. The test is described as follows: Induction of morphological changes in Leishmania donovani MHOM/SC/00/1S-2D promastigotes assessed as mitochondrial kinetoplast at 5 uM after 4 hrs. It is filed as functional, organism-based. The procedure, abridged:
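Promastigotes treated 4 h under the standard conditions, washed in PBS and fixed in 5% glutaraldehyde. Post-fixed in 2.5% OsO4 for 1 h, dehydrated through graded ethanol and propylene oxide, embedded in Epon 812 and imaged by transmission electron microscopy.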

The test system of test [14] is Leishmania donovani. In words: Antileishmanial activity against digitonized Leishmania donovani MHOM/SC/00/1S-2D promastigotes assessed as restoration of oxygen consumption at 16 uM in presence of alpha-glycerophosphate. It is filed as functional, organism-based. The procedure, abridged: as §1

Calls of active or inactive are those of the source. The rule behind the calls is not given here.

With `CCC[P+](CCC)(CCC)Cc1ccc(C(=O)c2ccc(C[P+](CCC)(CCC)CCC)cc2)cc1`, the LC50 in test [1] and in [2] was over 50 µM in each case.
For `Cc1ccc([P+](Cc2ccc(C(=O)c3ccc(C[P+](c4ccccc4)(c4ccccc4)c4ccc(C)cc4)cc3)cc2)(c2ccccc2)c2ccccc2)cc1.[Br-].[Br-]`, the Activity in test [3] is 53.25%. Also, the median lethal concentration (LC50) (in general, the concentration lethal to half of the exposed cells or organisms) in test [1] turned out to be 1.38 µM; in test [2] it was 1.2 µM.
For `CC[P+](Cc1ccc(C(=O)c2ccc(C[P+](CC)(c3ccccc3)c3ccccc3)cc2)cc1)(c1ccccc1)c1ccccc1.[Br-].[Br-]` the same measures were 100%, 14 µM and 6.9 µM.
Regarding `O=C(c1ccc(C[P+](c2ccccc2)(c2ccccc2)c2ccccc2)cc1)c1ccc(C[P+](c2ccccc2)(c2ccccc2)c2ccccc2)cc1.[Br-].[Br-]`, the Activity in test [3] was determined as 67.25%. For the same molecule, the figures for the LC50 in [1] and in test [2] were 1.53 µM and 2.73 µM, respectively.
In the case of `CC[P+](CC)(CC)Cc1ccc(C(=O)c2ccc(C[P+](CC)(CC)CC)cc2)cc1`, the median lethal concentration (LC50) in [1] and in [2] was over 50 µM in each case.
Regarding `CC(C)C[P+](Cc1ccc(C(=O)c2ccc(C[P+](CC(C)C)(CC(C)C)CC(C)C)cc2)cc1)(CC(C)C)CC(C)C`, the LC50 in test [1] and in test [2] was over 50 µM in each case.
As to `Cc1ccccc1[P+](Cc1ccc(C(=O)c2ccc(C[P+](c3ccccc3)(c3ccccc3)c3ccccc3C)cc2)cc1)(c1ccccc1)c1ccccc1.[Br-].[Br-]`, the Activity in test [3] worked out at 55.75%. The values for the median lethal concentration (LC50) in [1] and in test [2] were 1.51 µM and 1.9 µM, respectively.
Take `O=C(c1ccc(C[P+](c2ccco2)(c2ccco2)c2ccco2)cc1)c1ccc(C[P+](c2ccco2)(c2ccco2)c2ccco2)cc1`: the median lethal concentration (LC50) was over 50 µM in [1] and 18.1 µM in test [2].
For `O=C(c1ccc(C[P+](c2ccccc2)(c2ccccc2)c2ccccn2)cc1)c1ccc(C[P+](c2ccccc2)(c2ccccc2)c2ccccn2)cc1.[Br-].[Br-]`, the Activity in [3] was determined as 100%. Besides, the median lethal concentration (LC50) came to 2.58 µM in [1] and 3.03 µM in [2].
For `C[P+](C)(Cc1ccc(C(=O)c2ccc(C[P+](C)(C)c3ccccc3)cc2)cc1)c1ccccc1`, the LC50 in test [1] and in [2] was over 50 µM each time.
In the case of `CCCCCCCCCCCCCCCCOP(=O)([O-])OCC[N+](C)(C)C` [MILTEFOSINE], the Activity in [3] is 75%. Also, the median lethal concentration (LC50) in test [1] was 26.3 µM; in test [2] it was 12.5 µM.
Consider `CC(C)[P+](Cc1ccc(C(=O)c2ccc(C[P+](C(C)C)(C(C)C)C(C)C)cc2)cc1)(C(C)C)C(C)C`, for which the median lethal concentration (LC50) in test [1] and in test [2] was over 50 µM throughout.
In the case of `C[P+](Cc1ccc(C(=O)c2ccc(C[P+](C)(c3ccccc3)c3ccccc3)cc2)cc1)(c1ccccc1)c1ccccc1.[Br-].[Br-]`, the Activity in [3] is 100%. The results for the 50% lethal concentration (LC50) in [1] and in test [2] were 1.64 µM and 19.3 µM, respectively.
For `CC[P+](CC)(Cc1ccc(C(=O)c2ccc(C[P+](CC)(CC)c3ccccc3)cc2)cc1)c1ccccc1`, the LC50 in test [1] and in test [2] was over 50 µM each time.
As to `O=C(c1ccc(C[P+](C2CCCCC2)(C2CCCCC2)C2CCCCC2)cc1)c1ccc(C[P+](C2CCCCC2)(C2CCCCC2)C2CCCCC2)cc1.[Br-].[Br-]`, the Activity in test [3] came to 42%. Further, the LC50 in test [1] came to 1.67 µM; in test [2], 3.3 µM.
For `CCCCCCCC[P+](CCCCCCCC)(CCCCCCCC)Cc1ccc(C(=O)c2ccc(C[P+](CCCCCCCC)(CCCCCCCC)CCCCCCCC)cc2)cc1.[Br-].[Br-]` the same measures were 10.8%, 1.37 µM and 5.66 µM.
For `CCCCC[P+](CCCCC)(CCCCC)Cc1ccc(C(=O)c2ccc(C[P+](CCCCC)(CCCCC)CCCCC)cc2)cc1.[Br-].[Br-]`, the Activity in test [3] was 48%; in test [5] it was 22.1%; in test [7] it was 24.9%; in [10], 34.5%; in [12], 50%. Further, the values for the LC50 in test [1] and in [2] were 0.97 µM and 1.09 µM, respectively. Besides, the outcome in test [4], in test [8], in test [9], in [13] and in test [14] was Active. Also, the result in [6] was inactive. Besides, the “inhibition (INH)” value in test [11] was 80%.
As to `O=C(c1ccc(C[P+](c2ccccc2)(C2CCCCC2)C2CCCCC2)cc1)c1ccc(C[P+](c2ccccc2)(C2CCCCC2)C2CCCCC2)cc1.[Br-].[Br-]`, in test [3], the Activity stood at 83.12%. The LC50 turned out to be 1.45 µM in test [1] and 2.1 µM in test [2].
Regarding `CCCC[P+](CCCC)(CCCC)Cc1ccc(C(=O)c2ccc(C[P+](CCCC)(CCCC)CCCC)cc2)cc1`, the LC50 in test [1] and in test [2] was over 50 µM each time.
`C[P+](C)(C)Cc1ccc(C(=O)c2ccc(C[P+](C)(C)C)cc2)cc1`: the median lethal concentration (LC50) in test [1] and in test [2] was over 50 µM in each case.
